These results are taken from article PMC9064604 (RSC Advances, 2019).

Structures are written as SMILES. Like-named read-outs stand apart in the source and are kept apart here. Where only a bound is given, the exact number is not on record here.

Assay [1] relates to human colon adenocarcinoma Caco-2. The assay can be described thus: Cell viability assay. The assay is classed as cell-based. To be noted: Caco-2, 72 h, read-out: IC50 Caco-2, dark.
For assay [2], the system named is human colorectal adenocarcinoma HT-29. Kind of assay: Cell viability assay. In kind it is cell-based. To be noted: read-out: IC50 HT-29, dark.
Assay [3] relates to human alveolar adenocarcinoma A549. The assay can be described thus: Cell viability assay. The assay is classed as cell-based. The conditions noted are these: A549, 72 h, read-out: IC50 A549, dark.
The next assay deals with murine melanoma B16-F10. The assay can be described thus: Cell viability assay. The assay is classed as cell-based. To be noted: read-out: IC50 B16-F10, dark.
In assay [4] the test system is triple negative human breast adenocarcinoma MDA-MB-231. Kind of assay: Cell viability assay. The assay is classed as cell-based. To be noted: MDA-MB-231, 72 h, read-out: IC50 MDA-MB-231, dark.
The test system of the next assay is A549 cells. Kind of assay: Quantification of cellular uptake by LC-MS/MS. The assay is classed as cell-based, human. The gist of the method:
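A549 cells (1.2 × 10⁵/well) adhered overnight, then received 3 μM test compound. Medium was removed immediately or after 1, 3, 6, 12 or 24 h in the dark at 37 °C/5% CO₂. Cells were washed with PBS/1.5% DMSO, scraped into acetonitrile, sonicated and centrifuged. Extracts were quantified by LC-MS/MS against external standards (0.02–0.25 μM in A549 extract). Per-cell concentration assumed 1.7 pL cell volume; n = 4, mean ± SEM.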

On to `Cc1cc(-c2ccccc2)c2ccc3c(-c4ccccc4)cc(C)nc3c2n1` [BC, bathocuproine], for which the IC50 (in general, the point on the concentration scale where inhibition reaches its midpoint) in assay [1] is over 100 µM; in assay [2] (Homo sapiens, HT-29, 72 h), over 100 µM; in assay [3], over 100 µM; in the assay on murine melanoma B16-F10 (Mus musculus, B16-F10, 72 h), over 100 µM; in assay [4] it was over 100 µM. The “maximum cellular concentration per cell” value in the assay with A549 cells (3 μM, A549, assuming average cell volume of 1.7 pL and homogeneous distribution) turned out to be 2000 μM per cell. Moreover, the “time at which cellular uptake was optimal / plateaued” value with A549 cells (A549, 3 μM) stood at 3 h.
`N.N.[Cl][Pt][Cl]` [Cisplatin, cisplatin]: the IC50 is over 100 µM in assay [2] (dark, 72 h, WST-1, mean ± SEM) and 7.7 ± 0.2 µM with murine melanoma B16-F10 (dark, 72 h, WST-1, mean ± SEM).
For `c1ccc(-c2ccccn2)nc1` [bipy, 2,2′-bipyridine], the IC50 in assay [1] is over 100 µM; in assay [2] (Homo sapiens, HT-29, 72 h), over 100 µM; in assay [3], over 100 µM; in the assay with murine melanoma B16-F10 (Mus musculus, B16-F10, 72 h), over 100 µM; in assay [4], 37.5 ± 0.14 µM.
